# Rows were chosen to be rich in hits. Some 2.3% of all compounds tested hit in one or more screens of this group.
# Arrestin-AP2 inh: inhibitors of beta-arrestin/AP2 binding, primary screen, biochemical, GPCR trafficking, flow cytometry; beta-arrestin 1 C-terminal peptide binding to AP2 beta2-adaptin appendage (human); FITC-arrestin peptide / GST-AP2 beads; AP2 beta2 appendage carries R879A mutation; inhibition, % at 10 µM; hit rate 0.31% among 340,000;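 active = inhibition above a set limit, near 3 SD of compounds lacking own fluorescence, cut at about 54% in these data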;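 note: plate controls were DMSO wells for no effect and 5 µM unlabelled arrestin peptide for full effect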
#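 Test system: GST-tagged AP2 beta2-adaptin appendage (R879A) on 4 µm glutathione beads; also added: fluorescein-tagged arrestin peptide at 50 nM final; timing: 12 min plus 1 h, RT; signal: flow cytometry, FL1 (488/535 nm); read-out: percent drop in bead-associated FITC signal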
# Rtt109 HAT inh: inhibitors of C. albicans Rtt109/Vps75 HAT, primary screen, biochemical, ThioGlo CoA-SH fluorescence, plate reader | inhibition, % at 34.9 µM | hit rate 0.16% among 330,000 | AID 540336, 2011 | purified Rtt109/Vps75, 4 h;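 active = inhibition of at least 50% in every replicate; inconclusive = best replicate reaches 50% inhibition but some replicates fall short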
# Target sequence (Q5AAJ8 whole entry, looked up): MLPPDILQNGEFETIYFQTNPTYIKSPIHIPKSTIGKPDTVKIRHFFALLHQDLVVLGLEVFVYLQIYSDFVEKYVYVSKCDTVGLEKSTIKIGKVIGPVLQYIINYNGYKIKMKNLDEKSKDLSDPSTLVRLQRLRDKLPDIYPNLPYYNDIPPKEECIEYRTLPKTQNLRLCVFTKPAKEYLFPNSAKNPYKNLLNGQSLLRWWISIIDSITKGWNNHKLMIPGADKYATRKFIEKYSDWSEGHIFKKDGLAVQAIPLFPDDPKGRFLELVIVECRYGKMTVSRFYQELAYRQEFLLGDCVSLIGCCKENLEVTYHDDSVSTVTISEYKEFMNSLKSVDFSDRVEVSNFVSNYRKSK
# N-glyco inh: increase of ERlucT glycosylation luciferase signal, primary screen, N-linked glycosylation inhibitor project, D54 ERlucT cells, luminescence, set 2; reporter increase, % at 12.5 µM; D54 ERlucT glycosylation luciferase reporter, 24 h; percent of 100 nM tunicamycin response; hit rate 0.23% among 360,000;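 active = mean luciferase reporter signal, scaled so untreated is 0 and the glycosylation-blocking control 100, at or above a set limit in every replicate; inconclusive = mean reaches the limit but not every replicate does; inactive = mean below the limit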;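 note: luciferase carries N-glycosylation sites so blocking glycosylation raises the light; 0% = median of neutral control wells and 100% = median of 100 nM tunicamycin wells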
# PfHsp90 set2: growth inhibition of PfHsp90-expressing yeast, primary screen, antimalarial PfHsp90 inhibitor project, S. cerevisiae, BacTiter-Glo luminescence, single point, set 2; hit rate 0.32% among 310,000; AID 504621, 2011; inhibition, % at 9.4 µM; BacTiter-Glo ATP, 48 h; yeast lacking PDR1 and PDR3 efflux regulators;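 active = every replicate shows inhibition above about 80%, whatever the replicate mean, limit read from the data; inconclusive = mean inhibition reaches the set limit but some replicate falls short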;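 note: 0% = DMSO neutral controls and 100% = 20 µM radicicol positive controls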
# PAX8 reporter: inhibitors of PAX8-driven TPO luciferase reporter, primary screen, RMG-I cells, single concentration; SteadyGlo, 24 h; inhibition, % at 12.6 µM; hit rate 1.2% among 360,000;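 active = mean replicate inhibition at least 60% with every replicate also reaching 60%; inconclusive = only one of the two criteria is met; inactive = mean below 60% and not all replicates reaching 60%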;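 note: luciferase light reporting Pax8 driven TPO promoter activity; plate controls were median of neutral control wells for no effect and mitoxantrone controls for full effect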
# Env fusion inh: inhibitors of HIV-1 Env-driven cell-cell fusion, primary screen, HeLa-JRFL effector, CEM21 target cells, luciferase; inhibition, % at 12.3 µM; hit rate 1.1% among 360,000; AID 651610, 2012;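 active = mean replicate inhibition score of at least 50 and every replicate individually at or above 50; inconclusive = only one of the two criteria met; inactive = mean below 50 and not all replicates reaching 50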;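 note: 0% = plate neutral controls and 100% = maraviroc near 300 nM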
# Active calls of the source: *; ? = inconclusive; . = not tested or not shown; ! = repeats disagree; [ ] = dose if it differs, or a comment.
SMILES,Arrestin-AP2 inh,Rtt109 HAT inh,N-glyco inh,PfHsp90 set2,PAX8 reporter,Env fusion inh
COc1cccc(S(=O)(=O)Nc2ccc3c(c2)[C@H]2C[C@@H](CC(=O)O)O[C@H](CO)[C@H]2O3)c1,.,.,.,.,-3,-25[16.7 µM]
C[C@H]1CCCCO[C@H](CN(C)Cc2ccc(C(F)(F)F)cc2)[C@@H](C)CN([C@@H](C)CO)C(=O)c2cc(NC(=O)Nc3cccc4ccccc34)ccc2O1,.,.,.,.,37,27[16.7 µM]
CC(C)(C)NC(=O)C(c1ccc(C#N)cc1)n1c(=O)c(-c2cc3ccccc3[nH]2)nc2ccccc21 (stereo not drawn),.,.,.,.,65*,21
COc1ccc(C(=O)CSc2nnc(Cn3cnc4ccccc43)o2)cc1,-14,-6,0,.,-12,106*
Cc1cc(C)cc(N(C(=O)Cc2cccs2)C(C(=O)NC2CCCCC2)c2ccccn2)c1 (stereo not drawn),0,-6,-4,.,.,119*
O=[N+]([O-])c1ccc(C2CCCC/C2=N\OCc2cccc(F)c2)c([N+](=O)[O-])c1 (stereo not drawn),-5,-1,-8,8,.,85*
C[C@H](NC(=O)c1ccco1)C(=O)Nc1ccc(S(=O)(=O)N2CCCC2)cc1,11,55*,-1,9,-1,-63
CNC[C@H]1OCCCC[C@@H](C)Oc2ccc(NC(=O)NC3CCCCC3)cc2C(=O)N([C@H](C)CO)C[C@H]1C,.,.,.,.,-7,-10[16.7 µM]
CNC[C@@H]1Oc2c(NC(=O)Nc3ccccc3)cccc2C(=O)N([C@H](C)CO)C[C@H]1C,.,.,.,.,8,.
CO[C@H]1CN(C)C(=O)c2ccc(NC(=O)NC(C)C)cc2OC[C@H](C)N(C(=O)CC2CC2)C[C@H]1C,.,.,.,.,3,-6[16.7 µM]
Cc1cc(C)c(-c2csc(NC(=O)/C=C/c3cccs3)n2)c(C)c1,16,-4,-4,-10,18,63*
C[C@H]1CN([C@@H](C)CO)C(=O)c2cc(NS(=O)(=O)c3ccc(Cl)cc3)ccc2O[C@@H]1CN(C)C(=O)Nc1cccc2ccccc12,.,.,.,.,9,2[16.7 µM]
CC(=O)c1cccc(-c2cnc3c(NC=O)cc(-c4ccc(F)cc4)cn23)c1,.,.,5,.,-9,4
CCCC#Cc1cnc2c(c1)C(=O)N([C@@H](C)CO)C[C@@H](C)[C@@H](CN(C)C(=O)Cc1ccncc1)O2,.,.,.,.,.,-2[16.7 µM]
CC(C)NC(=O)[C@@]1(Cc2ccccc2I)c2ccccc2C(=O)N(Cc2ccccc2C(F)(F)F)[C@H]1c1ccc(CO)cc1,.,.,.,.,57,0[16.7 µM]
COc1ccc(NC(=O)N(C)C[C@@H]2OCCCC[C@@H](C)Oc3ccc(NC(=O)c4ccccc4)cc3C(=O)N([C@H](C)CO)C[C@@H]2C)cc1,.,.,.,.,-18,-6[16.7 µM]
CCc1noc(C)c1C(=O)OC(C)C(=O)c1c(C)[nH]c2ccccc12 (stereo not drawn),-4,2,2,12,-1,.
O=C(Nc1ccc(S(=O)(=O)N2CCCC2)cc1)c1cnccn1,-5,-1,1,10,-24,-11
C[C@@H]1CCCCO[C@H](CN(C)S(=O)(=O)c2cccs2)[C@@H](C)CN([C@H](C)CO)C(=O)c2cc(NS(=O)(=O)c3cn(C)cn3)ccc2O1,.,.,.,.,20,-47[16.7 µM]
COc1ccccc1N/C(N)=N/c1nc(CSc2ccc(C)cc2)cc(=O)[nH]1,-6,3,-3,5,.,67*
Cc1ccc2cccc(NS(=O)(=O)c3ccccc3)c2n1,.,.,.,.,96*,-29
Cc1c(CCOC(=O)C23CC4(C)CC(C)(CC(C)(C4)C2)C3)sc[n+]1CC(=O)c1ccccc1,-5,-6,-14,-21,6,62*
C[C@H](CO)N1C[C@H](C)[C@H](CN(C)CC2CCCCC2)Oc2ccc(NS(=O)(=O)c3ccc(Cl)cc3)cc2CC1=O,.,.,.,.,106*,12[16.7 µM]
C[C@@H]1CN([C@@H](C)CO)C(=O)c2c(c3ccccc3n2C)-c2ccccc2CO[C@@H]1CN(C)Cc1ccc(-c2ccccc2)cc1,.,.,.,.,63*,.
COc1cccc(S(=O)(=O)Nc2ccc3c(c2)C(=O)N(C)[C@H]2CC[C@H](CC(=O)Nc4ccc(C(C)C)cc4)O[C@@H]2CO3)c1,.,.,.,.,66*,39[16.7 µM]
SMILES,Arrestin-AP2 inh,Rtt109 HAT inh,N-glyco inh,PfHsp90 set2,PAX8 reporter,Env fusion inh
O=C(c1nnsc1S(=O)c1ccc(Cl)cc1)N1CCOCC1 (stereo not drawn),6,136*,-15,-31,112*,-3
CC(CCc1ccco1)NC(=O)CCc1nnc2ccc(NCc3ccccc3Cl)nn12 (stereo not drawn),-9,7,0,-23,18,77*
O=C(C[n+]1cccc(C(=O)Nc2ccccc2)c1)c1ccc(Cl)cc1,.,.,.,.,-12,-79
C[C@@H]1CCCCO[C@H](CN(C)Cc2ccc(C(F)(F)F)cc2)[C@@H](C)CN([C@@H](C)CO)C(=O)c2cc(NC(=O)Nc3ccc(C(F)(F)F)cc3)ccc2O1,.,.,.,.,3,?
CS(=O)(=O)c1ncc(Cl)c(C(=O)Nc2ccc(N3CCOCC3)cc2)n1,3,110*,-15,4,.,.
COCCNC(=O)C[C@@H]1C[C@H]2c3cc(NC(=O)Nc4ccc(C(F)(F)F)cc4)ccc3O[C@H]2[C@H](CO)O1,.,.,.,.,91*,26[16.7 µM]
COc1ccc2cc(C(=O)N/N=C/c3sc4ccccc4c3O)ccc2c1,1,20,-8,-49,2,?
COc1ccc([N+](=O)[O-])cc1NC(=O)C(C)OC(=O)c1ccccc1C(=O)c1ccc(Cl)cc1 (stereo not drawn),10,-2,0,2,24,85*
O=Cc1[nH]c2ccccc2c1N(C(=O)CCl)c1ccc([N+](=O)[O-])cc1,5,-2,-2,-9,90*,45
CC(C)(C)NC(=O)C(c1ccc(F)cc1)N(Cc1ccco1)C(=O)c1csnn1 (stereo not drawn),-5,5,-1,-82,15,4
COc1ccc(NC(=O)N2CCCCN3[C@@H](CO)[C@H](c4ccc(C#Cc5ccccc5)cc4)[C@@H]3C2)cc1,.,.,.,.,70*,.
O=C([C@@H]1[C@@H](CO)[C@@H]2Cn3c(ccc(C4=CCCC4)c3=O)[C@H]1N2C(=O)c1ccccc1)N1CCOCC1,.,.,.,.,-47,.
N#C[C@H]1[C@H](c2ccc(-c3ccccc3F)cc2)[C@H](CO)N1C(=O)c1ccccn1,.,.,.,.,0,-1[16.7 µM]
CCCCC1(CO)C(=O)N(c2ccccc2)N(c2ccccc2)C1=O,36,-2,1,-6,1,-1

# Screening data deposited in PubChem by several laboratories.
